Shown are actives, neighbours in structure and some others; about 2.2% of the full set was active somewhere.
HCV NS3 hel inh = inhibitors of Hepatitis C virus NS3 helicase; NS3 helicase DNA unwinding, Cy5 molecular beacon fluorescence; inhibition, % at 10.9 µM; hit rate 0.56% among 290,000; AID 1800;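 active = inhibition above the mean of all tested compounds plus 3 SD, set per campaign, cut at about 35% in these data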;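 also: 0% = DMSO wells and 100% = thioflavine S control wells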
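Test system: hepatitis C virus NS3 helicase domain fragment enzyme. Also added: annealed dual-labelled DNA beacon duplex, ATP-started. Timing: 60 min unwinding reaction at 25 °C after ATP addition. Technique: Cy5 fluorescence. Measure: % inhibition of unwinding.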
DAGLB inh = blocks human DAGLB lipase activity. Q8NCG7. inhibition, % at 5.17 µM. HEK293T DAGLB membrane lysate, EnzChek fluorogenic substrate. AID 504411. hit rate 0.059% among 340,000; in the data active = inhibition above about 34%;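 also: 0% = enzyme with vehicle and 100% = wells lacking enzyme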
GPR7 antagonist = antagonists of human GPR7 (neuropeptides B/W receptor 1) | AID 1861 | hit rate 1.1% among 290,000 | GPR7-expressing cells, fluorescence antagonist assay | inhibition, % at 4.4 µM | P48145; in the data active = inhibition above about 16%, passing the limit was not always enough;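 also: cells stimulated with the agonist NPW; 0% = agonist with vehicle and 100% = vehicle without agonist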
GRK2 inh = inhibitors of human GRK2 displacing RNA aptamer | P25098 | bead flow cytometry, FAM-aptamer displacement from GRK2 | inhibition of aptamer binding, % at 10 µM | hit rate 0.59% among 330,000 | AID 488847;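 active = inhibition of aptamer binding above 40%, roughly 3 SD of noise, on plates passing a quality check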;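 also: median bead fluorescence of bound FAM aptamer so fluorescent compounds give negative values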
Target sequence (P25098 whole entry, looked up): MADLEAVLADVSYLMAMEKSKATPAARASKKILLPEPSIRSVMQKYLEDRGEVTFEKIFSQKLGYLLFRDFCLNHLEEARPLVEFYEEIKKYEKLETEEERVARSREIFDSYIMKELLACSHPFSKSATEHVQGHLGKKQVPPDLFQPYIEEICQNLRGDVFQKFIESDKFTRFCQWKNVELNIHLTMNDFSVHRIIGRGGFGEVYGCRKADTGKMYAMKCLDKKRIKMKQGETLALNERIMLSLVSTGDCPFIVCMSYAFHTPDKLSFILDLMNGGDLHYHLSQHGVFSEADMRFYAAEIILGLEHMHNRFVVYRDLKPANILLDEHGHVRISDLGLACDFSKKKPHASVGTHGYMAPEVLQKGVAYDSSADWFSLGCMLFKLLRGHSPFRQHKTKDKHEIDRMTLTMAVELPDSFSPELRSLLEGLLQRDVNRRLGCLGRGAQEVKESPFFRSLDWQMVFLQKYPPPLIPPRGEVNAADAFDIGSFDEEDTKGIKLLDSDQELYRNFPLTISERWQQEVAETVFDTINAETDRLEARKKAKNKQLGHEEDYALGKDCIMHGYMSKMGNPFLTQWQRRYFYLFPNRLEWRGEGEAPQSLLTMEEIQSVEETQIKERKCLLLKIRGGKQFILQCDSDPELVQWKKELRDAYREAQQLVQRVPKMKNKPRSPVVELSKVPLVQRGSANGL
HCV core dimer = blocks dimerization of HCV core protein; inhibition, % at 5 µM; TR-FRET GST/Flag-core106 dimerization, 1536-well; hit rate 0.33% among 300,000;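 active = inhibition above the mean of all tested compounds plus 3 SD, set per screening campaign, cut at about 45% in these data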
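System – GST-tagged and Flag-tagged HCV core protein residues 1-106 · Repeats – one well for each compound · Technique – TR-FRET 671 and 617 nm emission · Doses – one concentration, 5 µM, in 0.5% DMSO · Times – 4 h, 22.5 °C incubation · Also added – Eu donor and XL665 acceptor anti-tag antibodies · Measure – percent inhibition of core106 dimerization signal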
DNA FID counter = displaces DNA intercalator in HCV helicase counter-screen; AID 1845; inhibition, % at 7.9 µM; DNA fluorescent intercalator displacement, fluorescence; hit rate 0.17% among 290,000; in the data active = inhibition above about 37%;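 also: 0% = vehicle and 100% = reference compound; higher means more ethidium bromide displaced from hairpin DNA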
* = called active by the depositor; nt = no result given.

SMILES	HCV NS3 hel inh	DAGLB inh	GPR7 antagonist	GRK2 inh	HCV core dimer	DNA FID counter
COc1ccc2nc(/C(C#N)=C\c3ccc(Oc4ccc([N+](=O)[O-])cn4)cc3)[nH]c2c1	2	31	-6	0	58*	-1
C#CCOCCOCCOCCNc1nc(N2CCN(C(=O)[C@H]([C@@H](C)CC)n3cc([C@@H](N)CC(C)C)nn3)CC2)nc(N2CCN(C(=O)[C@H](CCCCN)n3cc([C@@H](N)CC(C)C)nn3)CC2)n1	-64	0	4	0	-9	38*
CN(c1ccc(Cl)cc1)c1cc(=O)n(C)c2ccccc12	14	2	-5	2	67*	-14
O=C(CN1CCCC1)Nc1ccc(-c2nc3cc(NC(=O)CN4CCCC4)ccc3o2)cc1	-12	1	-7	0	-2	47*
Cc1cc(=O)c(C(=O)Nc2ccc(N3CCOCC3)cc2N2CCOCC2)nn1-c1ccccc1Cl	nt	2	nt	0	nt	nt
O=C(COC(=O)Cc1ccc(Cl)cc1)Nc1ccc(OC(F)F)cc1	-11	-1	4	44*	-1	0
CCOc1ccccc1CNS(=O)(=O)c1ccc2[nH]c(=O)sc2c1	-4	-3	21*	1	-9	-4
C=CCN1CCC(=O)C(C(=O)OCC)=C1C(=O)OCC	nt	-2	nt	nt	nt	nt
Cc1ccc(S(=O)(=O)N(Cc2cc3ccccc3[nH]c2=O)c2cccc(C)c2)cc1	1	2	-14	0	5	-3
O=[N+]([O-])c1ccccc1/C=C/C=N/n1c(-c2ccc(Cl)cc2)n[nH]c1=S	10	10	14	0	83*	-8
CN(C)c1ccc(C(=O)c2ccccc2C(=O)O)c(O)c1	5	-1	-7	3	6	-5
Cc1ccc(NC2=C(Cl)C(=O)OC2OC(=O)c2ccccc2)c(C)c1 (stereo unspecified)	0	15	-2	4	2	-8
CCCCn1c(N)c(N(CCC(C)C)C(=O)c2ccc3c(c2)OCO3)c(=O)[nH]c1=O	nt	-2	nt	5	1	nt
CCOC(=O)c1nn(-c2sc(C(=O)OC)c(C)c2C(=O)OC)cc1O	0	0	19*	8	-4	-12
O=C(C1CCC(Cn2c(=O)[nH]c3ccccc3c2=O)CC1)N1CCN(c2ccccc2)CC1 (stereo unspecified)	-2	2	-1	0	5	-31
CCn1nc(C)cc1C(=O)N1CCc2c([nH]c3ccccc23)C1c1cc(F)ccc1F (stereo unspecified)	-8	nt	19*	2	3	-32
Cc1cccc(C)c1OCC(=O)N/N=C/c1ccncc1	9	1	-3	42*	-10	-6
CCOc1ccc2nc(NCCNC(=S)NCCCN(C)C)c(C#N)cc2c1	-19	2	13	1	3	42*
CCOC(=O)C1(Cc2ccccc2)CCN(Cc2cccc(OC)c2O)CC1	0	-1	-7	0	0	8
Cc1ccc(C(=O)OCC(=O)Nc2cc(Cl)ccc2C#N)o1	nt	2	nt	nt	nt	nt
Cc1ccc(C(C)C)c(OCc2nn(CC(=O)c3ccc(OC(F)F)cc3)c3[n+]2CCCCC3)c1	-70	3	20	0	-6	37*
CC(=O)c1c(OC(=O)c2ccco2)c2ccccc2n1C	9	-1	-16	1	-41	-15
C=Cc1ccc(Cn2c(=O)n(CCCOC)c(=O)c3sccc32)cc1	-1	0	6	0	7	-33
CCc1nnc(NS(=O)(=O)c2ccc(NS(=O)(=O)c3ccccc3[N+](=O)[O-])cc2)s1	18	-1	1	4	-12	-16
Cc1ccc2[nH]c(C)c(CCNC(=O)c3cc4cc([N+](=O)[O-])ccc4oc3=O)c2c1	-6	9	-7	6	50*	-2
SMILES	HCV NS3 hel inh	DAGLB inh	GPR7 antagonist	GRK2 inh	HCV core dimer	DNA FID counter
Cc1ccccc1Nc1nc(Cl)nc(NC(C)(C)C)n1	nt	-5	nt	nt	nt	nt
C/C=C/C=C/C(=O)N1CC2(CC(c3cccc(NC(=O)/C=C/C)c3)=NO2)C[C@@H]1C(N)=O (stereo partly specified)	nt	-2	nt	0	47*	nt
O=C(NCCN1CCc2ccccc2C1)C1CCN(S(=O)(=O)N2CCCCC2)CC1	-13	-4	20*	0	1	3
CCN(CCO)c1ncnc2c1sc1nc(C(C)C)c3c(c12)CC(C)(C)OC3	-1	0	-19	0	2	-7
O=C(C[n+]1ccccc1)Nc1ccc(Oc2ccccc2)cc1	-48	3	13	0	-2	37*
Cc1ccc(/C=C2/SC(=S)N(C3CCCCC3)C2=O)o1	27	7	-9	0	68*	-22
N#CCCN(C(=O)Nc1ccccc1)C1CCCCC1	nt	-5	nt	nt	nt	nt
COc1cccc(-n2nnnc2S(C)(=O)=O)c1	-3	-2	28*	3	0	0
COc1ccccc1NC(=O)N1CCN(c2cccc(C(F)(F)F)c2)CC1	-1	-4	-7	7	-4	-19
O=C(Nc1cccc2ccccc12)OCc1ccccc1	nt	-6	nt	nt	nt	nt
CSc1nc(N)nc(SCC(=O)c2ccc(C)cc2)c1C#N	4	0	5	0	48*	2
COc1ccccc1N(/N=C1\Sc2ccccc2C1=O)C(C)=O	-10	-1	-12	0	12	-9
COc1ccc(C(=O)NC2CCCc3c2cnn3-c2cccc(C)c2C)o1 (stereo unspecified)	0	-2	-13	1	2	-49
CCc1nc2sc3c(c2c(=O)n1CCO)CCC3	-3	-1	-14	3	4	-4
C#CCOCCOCCOCCNc1nc(N2CCN(C(=O)[C@H]([C@@H](C)CC)n3cc([C@@H](N)CO)nn3)CC2)nc(N2CCN(C(=O)[C@H](Cc3ccc(O)cc3)n3cc([C@@H](N)CC(C)C)nn3)CC2)n1	-65	2	0	0	4	41*
Cc1cc(Cl)ccc1NC(=O)C1COc2ccccc2O1 (stereo unspecified)	14	-9	0	nt	-8	-8
CC(C)Cn1c(N)c(C(=O)COC(=O)c2ccccc2F)c(=O)n(C)c1=O	-10	-2	17*	1	-7	-16
NC(=O)NC(=O)COC(=O)[C@H](Cc1ccccc1)NC(=O)c1cccs1	9	2	-10	0	0	0
O=C(COC(=O)c1c2c(nc3ccccc13)/C(=C\c1ccco1)CC2)NC1CCCC1	nt	13	nt	nt	nt	nt
O=C(CSc1nnnn1-c1ccccc1)N1CCc2ccccc2C1	-9	-2	-8	2	8	-18
Cc1cccc(OCC(=O)Nc2ccccc2N2CCCCC2)c1	-2	-15	-7	2	1	-6
CC1(C)S[C@@H]2[C@H](NC(=O)COc3ccccc3)C(=O)N2C1C(=O)OCc1cc2ccccc2n1S(=O)(=O)c1ccccc1 (stereo partly specified)	0	nt	0	1	66*	-43

Screening results as filed in PubChem.
